An excerpt weighted towards active compounds, which were near 1.7% of everything screened.
PolyA inhibitor: polyadenylation inhibitors in yeast reporter cells, primary screen, luminescence, S. cerevisiae; S. cerevisiae SKY197-pL101 polyadenylation reporter, beta-gal luminescence; efflux-impaired pdr1/pdr3 knockout yeast; score 100 = 6 SD above DMSO; activity score, % at 12 µM; 0.02% of 300,000 active;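 active = lowest replicate activity score at least 50, where 100 means six control SD above control mean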;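 note: yeast exposed to compound for 9 h at 30 °C; higher score means more reporter readthrough which indicates perturbed polyadenylation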
VIM-2 inhibitor: VIM-2 metallo-beta-lactamase inhibitors, primary screen, biochemical, epi-absorbance readout, Pseudomonas aeruginosa enzyme | purified VIM-2, nitrocefin hydrolysis, epi-absorbance fluorescence | inhibition, % at 5.6 µM | 0.89% of 290,000 active;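 active = inhibition above the mean of all tested compounds plus 3 SD, cutoff set per screening run, cut at about 7.5% in these data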;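 note: red hydrolysis product quenches plate fluorescence so inhibitors raise well fluorescence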
procasp3 activ: activators of human procaspase-3 D3A mutant, primary screen, biochemical, absorbance, PC-3 D3A mutant, single concentration | Caspase-3 (Homo sapiens), P42574 | recombinant procaspase-3 D3A, Ac-DEVD-pNA absorbance 405 nm | activation, % at 8.5 µM | 0.11% of 330,000 active | AID 463141, 2010;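 active = activation above the mean of all tested compounds plus 3 SD, cut at about 21% in these data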
Target sequence (P42574 whole entry D9A/D28A/D175A): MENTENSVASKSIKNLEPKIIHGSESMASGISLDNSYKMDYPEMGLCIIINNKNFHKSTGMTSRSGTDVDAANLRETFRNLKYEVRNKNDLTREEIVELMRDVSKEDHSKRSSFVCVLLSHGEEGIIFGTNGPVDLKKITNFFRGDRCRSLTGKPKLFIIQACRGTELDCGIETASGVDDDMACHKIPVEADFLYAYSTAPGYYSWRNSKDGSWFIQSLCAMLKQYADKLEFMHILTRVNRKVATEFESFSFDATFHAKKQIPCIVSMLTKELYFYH
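System: Procaspase-3 D3A mutant. Medium: Zinc-free 300 mM NaCl, 50 mM HEPES, 0.01% Triton X-100. Schedule: 1 h preincubation plus 2 h reaction at 25 °C. Measured by: 405 nm absorbance of p-nitroaniline, reads at 0 and 120 min. Read-out: percent activation relative to control range.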
IMP-1 inh: IMP-1 metallo-beta-lactamase inhibitors, primary screen, biochemical, epi-absorbance readout, Pseudomonas aeruginosa enzyme; metallo-beta-lactamase IMP-1 (Pseudomonas aeruginosa); purified IMP-1, nitrocefin hydrolysis, epi-absorbance fluorescence; inhibition, % at 5.6 µM; 0.45% of 290,000 active; AID 1556, 2009;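 active = inhibition above the mean plus 3 SD of all compounds in the same screening run, cut at about 4.5% in these data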
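Assay system: purified recombinant IMP-1 beta-lactamase. Input: IMP-1 0.2 nM before substrate addition. Buffer or medium: Zinc- and detergent-supplemented HEPES buffer, pH 7.1. Schedule: 25 °C, 15 min preincubation, 25 min reaction. Signal: Epi-absorbance fluorescence, 480 nm excitation, 530 nm emission. Evaluation: percent inhibition from optical density relative to buffer-blank wells.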
proCasp7 act: procaspase-7 activators, primary screen, counter-screen for procaspase-3 activator project, biochemical, absorbance, HTS, human; activation, % at 8.5 µM; AID 463210, 2010; 0.093% of 330,000 active; Caspase-7 (Homo sapiens), P55210; recombinant procaspase-7, Ac-DEVD-pNA absorbance 405 nm; D23A/D198A/D206A triple mutant, cannot self-cleave; scale: DMSO 0, 5 µM enzyme 100;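 active = percent activation above the screen-wide mean plus 3 SD, cut at about 25% in these data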
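Assay system: Uncleavable procaspase-7 mutant enzyme; Input: 2 µM procaspase-7 mutant as dispensed; Also added: DEVD-pNA substrate; Medium: Zinc-free HEPES pH 7.4 with 300 mM NaCl, 0.01% Triton X-100; Timing: 1 h compound preincubation, 2 h substrate cleavage, 25 °C; Measured by: Epi-absorbance of released pNA at 405 nm, two timepoints.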
Neddylation inh: inhibitors of cullin neddylation, primary screen, biochemical, TR-FRET, uHTS, NAE and Ubc12. AID 651699, 2012. calls only at 25 µM. 0.58% of 360,000 active. NEDD8-conjugating enzyme Ubc12 (Homo sapiens) + NEDD8-activating enzyme E1 regulatory …; in the data active = inhibition above about 36%
PC3 D3A act: procaspase-3 activators, counter-screen for dual procaspase-3/7 activator project, biochemical, absorbance, PC-3 D3A mutant, human; shares compounds with proCasp7 act; recombinant PC-3 D3A, Ac-DEVD-pNA absorbance 405 nm; aspartates 9, 28, 175 changed to alanine; 100% = enzyme control; activation, % at 8.5 µM; 290 tested, under 10 active; AID 493114, 2011;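 active = mean percent activation across triplicates above a set limit taken from the earlier primary procaspase-3 screen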
Procasp7 act: activation of procaspase-7 enzyme – biochemical, absorbance, human, dual procaspase-3/-7 activator project, confirmation; shares compounds with proCasp7 act; recombinant procaspase-7, Ac-DEVD-pNA absorbance 405 nm; D23A/D198A/D206A mutant that cannot self-cleave; activation, % at 8.5 µM; 290 tested, under 10 active;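 active = mean activation above a set limit carried over from the earlier primary screen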
Of the large screens only hits and unclear results are named; the others gave an inactive call (follow-up assays come after a bar, where shown).

O=C(Nc1cccnc1)c1sc(Nc2ccccc2)nc1-c1ccccc1	proCasp7 act 29 (not shown: Neddylation inh) | PC3 D3A act inactive | Procasp7 act inactive
Nc1nnnn1/N=C/c1cc(Cl)cc(Cl)c1OCc1ccc(Cl)cc1Cl	none (not shown: Neddylation inh)
CSc1nnc(-c2cc3c(s2)-c2ccccc2CC3)o1	proCasp7 act 33 (not shown: Neddylation inh) | PC3 D3A act inactive | Procasp7 act inactive
COc1ccc2nc3cc(Cl)ccc3c(Nc3cc(C(C)C)c(O)cc3C)c2c1	proCasp7 act 26 | PC3 D3A act inactive | Procasp7 act inactive
CC(=O)c1ccc(N2CCN(C(=O)CCCc3nc4ccccc4s3)CC2)cc1	none
COc1ccc2oc(=O)cc(-c3cc4cccc(OC)c4o3)c2c1	none
COc1ccc(C2C3=C(CC(C)(C)CC3=O)Nc3c2c(=O)n(C)c(=O)n3C)cc1OC (stereo unspecified)	proCasp7 act 27 | PC3 D3A act inactive | Procasp7 act inactive
CCN(C(=O)COC(=O)c1cccc(S(=O)(=O)N(CC)CC)c1)C1CCS(=O)(=O)C1 (stereo unspecified)	none
CCOC(=O)c1c(NC(=O)COC(=O)c2ccccc2NC)sc(C(=O)N(C)C)c1C	proCasp7 act 29 (not shown: Neddylation inh) | PC3 D3A act inactive | Procasp7 act inactive
Cc1ccc2c(c1)N(CCCC(=O)NCCCN1CCCC1=O)C(=O)CO2	none
O=C(Cn1cnc2c(oc3ccccc32)c1=O)N1CCCC1	none
COc1ccc(OC)c(/C=C/C(=O)N2CCN(S(=O)(=O)c3ccc(C)cc3C)CC2)c1	proCasp7 act 32 (not shown: PolyA inhibitor, VIM-2 inhibitor, IMP-1 inh, Neddylation inh) | PC3 D3A act inactive | Procasp7 act inactive
COc1ccc2cc3cc(C(=O)NCCN4CCc5ccccc5C4)oc3nc2c1	none (not shown: Neddylation inh)
CCCCNC(=O)OCC(CC)NC(=O)OC(C)C (stereo unspecified)	none
COc1cc(Cn2c(N)c(C#N)c3nc4ccccc4nc32)cc(OC)c1	procasp3 activ 91, proCasp7 act 85 (not shown: Neddylation inh) | PC3 D3A act inactive | Procasp7 act inactive
CNC(=O)COC(=O)/C=C/c1cn(-c2ccccc2)nc1-c1ccc2c(c1)OCCO2	none
CCCC(=O)c1ccc(N2CCN(C(=O)c3ccccc3Br)CC2)c(F)c1	none
Cc1c(C(=O)N/N=C/c2ccc(N(C)C)cc2)[nH]c2ccc(Cl)cc12	proCasp7 act 35 (not shown: Neddylation inh) | PC3 D3A act inactive | Procasp7 act inactive
COc1ccc(C(=O)N/N=C/c2ccc3cccc(OCc4ccccc4)c3n2)cc1	proCasp7 act 30 (not shown: Neddylation inh) | PC3 D3A act inactive | Procasp7 act inactive
COc1ccc(-c2c(-c3ccc(C#N)cc3)oc(=O)c3cc(OC)c(OC)cc23)cc1	proCasp7 act 26 (no result: PolyA inhibitor, VIM-2 inhibitor, IMP-1 inh) | PC3 D3A act inactive | Procasp7 act inactive
CCN(CC)c1ccc(C(=O)OCc2cc(=O)oc3cc(O)ccc23)cc1	procasp3 activ 32, proCasp7 act 40 | PC3 D3A act inactive | Procasp7 act inactive

Screening results deposited in PubChem by several laboratories.
